Calls of active or inactive are those of the source.
Experiments:
[1] = Acute toxicity in ip dosed Albino-Swiss mouse; assay type: organism-based; details: in vivo
How it was run: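 Mice (20–24 g) given compound i.p. as 0.5% methylcellulose suspension, 10 ml/kg, in rising doses up to 2000 mg/kg; six animals per dose. Deaths counted at 24 h, general behaviour watched for 6 h. LD50 by Litchfield and Wilcoxon.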

Mus musculus [2] = experiment: Analgesic activity in Albino-Swiss mouse assessed as protection against phenylbenzoquinone-induced writhing administered as ip 30 mins before phenylbenzoquinone challenge measured after 5 mins; assay type: functional
How it was run: (§1)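 Mice (groups of 6–8) dosed i.p. at 3.125–50 mg/kg as 0.5% methylcellulose suspension; 30 min later 0.02% phenylbenzoquinone (ethanol–water 5:95) 0.25 ml i.p. Writhes counted for 10 min starting 5 min after irritant. % effect versus control writhing count; ED50 with confidence limits by Litchfield and Wilcoxon.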

Mus musculus [3] = species: Mus musculus; experiment: Ratio of acetylsalicylic acid ED50 to compound ED50 for analgesic activity in Albino-Swiss mouse assessed as protection against phenylbenzoquinone-induced writhing; assay type: functional; how it was run: as §1
Mus musculus [4] = experiment: Analgesic activity in Albino-Swiss mouse assessed as inhibition of heat-induced paw licking or jumping behavior administered as ip measured after 30 mins for 45 secs by Eddy and Leimbach's hot plate method; assay type: functional
How it was run: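 Compound i.p. in 0.5% methylcellulose suspension (10 ml/kg), groups of 6–8 mice. Placed on plate at 54–56 °C; latency to forepaw licking or jumping timed by stop-watch before and 30 min after dosing, 45 s cut-off. Latency prolongation compared statistically. Morphine 1, 3, 6 mg/kg and acetylsalicylic acid 100–400 mg/kg i.p. as references.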

Mus musculus [5] = experiment: Toxicity in ip dosed Albino-Swiss mouse assessed as decrease in locomotor activity at hot plate test ED50 after 1 hr; assay type: organism-based; set-up: scale not given: the % may be the effect or the level left; details: in vivo
How it was run: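 Mice (Albino-Swiss, 20–24 g) received compound i.p. as a 0.5% methylcellulose suspension (10 ml/kg). After 30 min, each mouse was put alone for a 30-min session in a circular photoresistor actometer (30 cm diameter, two photocells, impulse counter), which counted movements.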

Mus musculus [6] = species: Mus musculus; experiment: Ratio of morphine ED50 to compound ED50 for analgesic activity in Albino-Swiss mouse by Eddy and Leimbach's hot plate method; assay type: functional
Mu-type opioid receptor = Mu-type opioid receptor (Rattus norvegicus, UniProt P33535); experiment: Displacement of [3H]-dihydromorphine from mu opioid receptor in rat cerebral cortex by liquid scintillation counting; assay type: tissue-based
Mu-type opioid receptor, sequence (P33535 whole entry): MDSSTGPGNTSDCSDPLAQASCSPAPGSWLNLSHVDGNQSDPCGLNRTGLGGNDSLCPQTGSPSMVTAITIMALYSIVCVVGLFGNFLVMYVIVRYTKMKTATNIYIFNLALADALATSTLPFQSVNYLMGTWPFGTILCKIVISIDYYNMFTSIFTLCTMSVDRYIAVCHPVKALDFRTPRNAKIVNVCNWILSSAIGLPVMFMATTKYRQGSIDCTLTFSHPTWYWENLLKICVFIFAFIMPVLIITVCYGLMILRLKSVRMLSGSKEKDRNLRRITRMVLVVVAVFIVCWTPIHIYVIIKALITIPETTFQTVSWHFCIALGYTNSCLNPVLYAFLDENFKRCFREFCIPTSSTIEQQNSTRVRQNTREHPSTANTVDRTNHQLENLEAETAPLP
How it was run: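 Rat cerebral cortex homogenised in 50 mM Tris-HCl pH 7.6, washed by centrifugation at 48,000 × g, preincubated 30 min at 37 °C to remove endogenous opioids. Membranes incubated with 0.2 nM [3H]dihydromorphine and 7–8 compound concentrations (10^-11–10^-4 M); nonspecific binding with levallorphan. Filtration on GF/C, two washes, scintillation counting, duplicates. Result given as Ki.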

Mus musculus [7] = experiment: Analgesic activity in Albino-Swiss mouse assessed as inhibition of heat-induced paw licking or jumping behavior at 200 mg/kg, ip measured after 30 mins for 45 secs by Eddy and Leimbach's hot plate method; assay type: functional, organism-based; set-up: dose 200 mg/kg
How it was run: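 Albino-Swiss mice (20–24 g), groups of 6–8, dosed i.p. as a suspension in 0.5% methylcellulose (10 ml/kg). Each mouse was placed on a metal plate at 54–56 °C, and time to forepaw licking or jumping was stopwatch-timed before and 30 min after dosing, with a 45 s cut-off. Latency prolongation was compared by Student's t-test.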

SMILES | LD50 [1] | ED50 (Mus musculus [2]) | Ratio ED50 (Mus musculus [3]) | ED50 (Mus musculus [4]) | ED50 (Mus musculus [4]; 0.5 h) | Activity (Mus musculus [5]) | Ratio ED50 (Mus musculus [6]) | IC50 (Mu-type opioid receptor) | Ki (Mu-type opioid receptor) | inhibition (Mus musculus [7])
Cc1c2c(=O)[nH]n(CCN3CCN(Cc4ccccc4)CC3)c(=O)c2c(C)n1-c1ccccc1 | > 2000 mg/kg | 0.04 mg/kg | 100 | inactive |  |  |  |  |  | 
Cc1c2c(OCCCN3CCN(c4ccccc4)CC3)nn(C)c(=O)c2c(C)n1-c1ccccc1 | 1420 mg/kg | 7.9 mg/kg |  | inactive |  |  |  |  |  | 
Cc1c2c(=O)[nH]n(CCN3CCN(Cc4ccc5c(c4)OCO5)CC3)c(=O)c2c(C)n1-c1ccccc1 | > 2000 mg/kg | 1.92 mg/kg | 100 | inactive |  |  |  |  |  | 
Cc1c2c(=O)[nH]n(CCN3CCN(c4cccc(C(F)(F)F)c4)CC3)c(=O)c2c(C)n1-c1ccccc1 | > 2000 mg/kg | 1.23 mg/kg | 100 |  | 15.9 mg/kg | 20% | 3 |  |  | 
Cc1c2c(=O)[nH]n(CCN3CCN(C(c4ccccc4)c4ccccc4)CC3)c(=O)c2c(C)n1-c1ccccc1 | > 2000 mg/kg | 1.83 mg/kg | 100 | inactive |  |  |  |  |  | 
CN1CC[C@]23c4c5ccc(O)c4O[C@H]2[C@@H](O)C=C[C@H]3[C@H]1C5 [MORPHINE] |  | 2.44 mg/kg |  |  | 3.5 mg/kg |  |  |  |  | 
Cc1c2c(=O)[nH]n(CCN3CCN(c4ccccc4Cl)CC3)c(=O)c2c(C)n1-c1ccccc1 | > 2000 mg/kg | 3.77 mg/kg | 100 | inactive |  |  |  |  |  | 
COc1ccccc1N1CCN(CCn2[nH]c(=O)c3c(C)n(-c4ccccc4)c(C)c3c2=O)CC1 | > 2000 mg/kg | 8.02 mg/kg | 100 | inactive |  |  |  |  |  | 
COc1ccccc1N1CCN(CCCOc2nn(C)c(=O)c3c(C)n(-c4ccccc4)c(C)c23)CC1 | > 2000 mg/kg | 11.2 mg/kg |  | inactive |  |  |  |  |  | 
C=CCN1CC[C@]23CCCC[C@H]2[C@H]1Cc1ccc(O)cc13 [LEVALLORPHAN] |  |  |  |  |  |  |  | 0.000634 µM |  | 
COc1cccc(C2(O)CCCCC2CN(C)C)c1 (centres undefined) [TRAMADOL] |  |  |  |  |  |  |  |  | 2.4 µM | 
CC(=O)Oc1ccccc1C(=O)O |  |  |  |  |  |  |  |  |  | inactive
Cc1c2c(=O)[nH]n(CCN3CCN(c4ccccc4F)CC3)c(=O)c2c(C)n1-c1ccccc1 | > 2000 mg/kg | 0.31 mg/kg | 100 |  | 15 mg/kg | 20% | 3 | 24.2 µM | 11.1 µM | 
Cc1c2c(=O)[nH]n(CCN3CCC(Cc4ccccc4)CC3)c(=O)c2c(C)n1-c1ccccc1 | > 2000 mg/kg | 1.91 mg/kg | 100 | inactive |  |  |  |  |  | 
Cc1c2c(=O)[nH]n(CCN3CCN(c4ccccc4)CC3)c(=O)c2c(C)n1-c1ccccc1 | > 2000 mg/kg | 1.48 mg/kg | 100 | inactive |  |  |  |  |  | 
Cc1c2c(=O)[nH]n(CCN3CCN(c4ccccn4)CC3)c(=O)c2c(C)n1-c1ccccc1 | > 2000 mg/kg | 6.84 mg/kg | 100 | inactive |  |  |  |  |  | 
Cc1ccc(Cl)cc1N1CCN(CCn2[nH]c(=O)c3c(C)n(-c4ccccc4)c(C)c3c2=O)CC1 | > 2000 mg/kg | 0.55 mg/kg | 100 |  | 10.3 mg/kg | 45% | 3 | 5.6 µM | 2.6 µM | 
Cc1c2c(=O)[nH]n(CCN3CCN(C/C=C/c4ccccc4)CC3)c(=O)c2c(C)n1-c1ccccc1 | > 2000 mg/kg | 1.25 mg/kg | 100 | inactive |  |  |  |  |  | 

From ChEMBL document CHEMBL1828600, “Derivatives of pyrrolo[3,4-d]pyridazinone, a new class of analgesic agents” (Eur J Med Chem, 2011)
